Among the data in ChEMBL document CHEMBL1800053, “Concise synthesis and antiangiogenic activity of artemisinin-glycolipid hybrids on chorioallantoic membranes” (Bioorg Med Chem Lett, 2010) are inhibition and Activity values, retold here.

Each structure is given as a SMILES string.

The species named for one series is Gallus gallus. In words: Antiangiogenesis activity against fertilized chicken egg chorioallantoic membrane assessed as inhibition of neovascularization at 2.5 nmol/egg by CAM vessel development assay relative to control. The class given is functional, tissue-based. A digest of the protocol: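 Fertilized chicken eggs incubated at 37 °C, 80–90% relative humidity. Day 3: window opened after removing 2 ml albumin. Day 5: sample loaded on a quarter-size coverslip placed on the CAM of each embryo, 2.5 nmol/egg. Scored as positive eggs out of 10 tested, graded inhibition effect, and % inhibition of vessel development relative to control.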

A short description of series [1]: Embryotoxicity in fertilized chicken embryo at 2.5 nmol/egg. In kind it is toxicity, Gallus gallus.

Broadly, the inhibition is the percentage by which the read-out fell short of the control.

As for `C[C@H](CCCCC(=O)O)O[C@@H]1O[C@@H](C)[C@H](O)C[C@H]1O` [DAUMONE], the inhibition in the series listed under Gallus gallus was determined as 70%. The Activity result in series [1] was “Non-toxic”.

In the case of `C[C@H]1[C@@H](CCCOC(=O)CCCC[C@H](C)O[C@@H]2O[C@@H](C)[C@H](OC(=O)c3ccccc3)C[C@H]2OC(=O)c2ccccc2)O[C@@H]2O[C@@]3(C)CC[C@H]4[C@H](C)CC[C@@H]1[C@@]24OO3`, the inhibition in the series listed under Gallus gallus came out at 80%. For the same molecule, the Activity entry in series [1] is listed as “Non-toxic”.

Turning to `CO[C@@H]1[C@H](OC(=O)/C=C/C=C/C=C/C=C/C(=O)O)CC[C@]2(CO2)[C@H]1[C@@]1(C)O[C@@H]1CC=C(C)C` [FUMAGILLIN], in the series filed under Gallus gallus, the inhibition came out at 40%. The Activity entry in series [1] was “Toxic”.

`C[C@@H]1CC[C@H]2[C@@H](C)C(=O)O[C@@H]3O[C@@]4(C)CC[C@@H]1[C@]32OO4` [ARTEMISININ]: the inhibition in the series listed under Gallus gallus was found to be 30%. The Activity entry in series [1] is “Non-toxic”.

For the molecule `C[C@H]1[C@@H](OC(=O)CCCC[C@H](C)O[C@@H]2O[C@@H](C)[C@H](OC(=O)c3ccccc3)C[C@H]2OC(=O)c2ccccc2)O[C@@H]2O[C@@]3(C)CC[C@H]4[C@H](C)CC[C@@H]1[C@@]24OO3`, the inhibition in the series listed under Gallus gallus was 10%. Also, the Activity entry in series [1] was “Toxic”.

On to `C[C@H]1[C@@H](CCOC(=O)CCCC[C@H](C)O[C@@H]2O[C@@H](C)[C@H](O)C[C@H]2O)O[C@@H]2O[C@@]3(C)CC[C@H]4[C@H](C)CC[C@@H]1[C@@]24OO3`, for which the inhibition in the series filed under Gallus gallus came out at 60%. The Activity result in series [1] is reported as “Toxic”.

In the case of `C[C@H]1[C@@H](CCOC(=O)CCCC[C@H](C)O[C@@H]2O[C@@H](C)[C@H](OC(=O)c3ccccc3)C[C@H]2OC(=O)c2ccccc2)O[C@@H]2O[C@@]3(C)CC[C@H]4[C@H](C)CC[C@@H]1[C@@]24OO3`, the inhibition in the series filed under Gallus gallus turned out to be 60%. Also, the Activity entry in series [1] is reported as “Toxic”.

Consider `C[C@H]1[C@@H](OC(=O)CCCC[C@H](C)O[C@@H]2O[C@@H](C)[C@H](O)C[C@H]2O)O[C@@H]2O[C@@]3(C)CC[C@H]4[C@H](C)CC[C@@H]1[C@@]24OO3`, for which the inhibition in the series listed under Gallus gallus was determined as 50%. In addition, the Activity result in series [1] is recorded as “Toxic”.

For the molecule `C=CCCCC[C@@H](C)O[C@@H]1O[C@@H](C)[C@H](O)C[C@H]1OC(=O)C[C@H]1O[C@@H]2O[C@@]3(C)CC[C@H]4[C@H](C)CC[C@@H]([C@H]1C)[C@@]24OO3`, the inhibition in the series listed under Gallus gallus amounted to 50%. In series [1], this molecule gave an Activity of 50%.

For `C[C@H]1[C@@H](CC(=O)OCCCCC[C@@H](C)O[C@@H]2O[C@@H](C)[C@H](O)C[C@H]2O)O[C@@H]2O[C@@]3(C)CC[C@H]4[C@H](C)CC[C@@H]1[C@@]24OO3`, the inhibition in the series listed under Gallus gallus is 100%. For the same molecule, in series [1], the Activity result is listed as “Non-toxic”.

In the case of `C[C@H]1[C@@H](CC(=O)OCCCCC[C@@H](C)O[C@@H]2O[C@@H](C)[C@H](OCc3ccccc3)C[C@H]2OCc2ccccc2)O[C@@H]2O[C@@]3(C)CC[C@H]4[C@H](C)CC[C@@H]1[C@@]24OO3`, the inhibition in the series filed under Gallus gallus came out at 50%. In series [1], the Activity result was “Toxic”.

`C=CCCCC[C@@H](C)O[C@@H]1O[C@@H](C)[C@H](OC(=O)C[C@H]2O[C@@H]3O[C@@]4(C)CC[C@H]5[C@H](C)CC[C@@H]([C@H]2C)[C@@]35OO4)C[C@H]1O`: in the series listed under Gallus gallus, the inhibition came to 70%. In addition, the Activity result in series [1] is recorded as “Toxic”.

Turning to `C[C@H]1[C@@H](CCCOC(=O)CCCC[C@H](C)O[C@@H]2O[C@@H](C)[C@H](O)C[C@H]2O)O[C@@H]2O[C@@]3(C)CC[C@H]4[C@H](C)CC[C@@H]1[C@@]24OO3`, the inhibition in the series filed under Gallus gallus was determined as 60%. Besides, in series [1], the Activity entry is recorded as “Toxic”.

On to `O=C1CC[C@H](N2C(=O)c3ccccc3C2=O)C(=O)N1`, for which, in the series listed under Gallus gallus, the inhibition was determined as 40%. Moreover, in series [1], the Activity entry was “Toxic”.

Consider `C[C@H]1[C@@H](CC(=O)O[C@@H]2C[C@@H](O)[C@H](C)O[C@H]2O[C@H](C)CCCCCO)O[C@@H]2O[C@@]3(C)CC[C@H]4[C@H](C)CC[C@@H]1[C@@]24OO3`, for which the inhibition in the series listed under Gallus gallus was determined as 50%. Besides, the Activity result in series [1] is on record as “Non-toxic”.
